Assay results: ChEMBL document CHEMBL4033721, “Design, synthesis and evaluation of indole-2-carboxamides with pan anti-mycobacterial activity” (Bioorg Med Chem, 2017)
Converted amounts (≈) assume the structure as drawn.

How the values were obtained:
[1] = system: Mycobacterium avium-intracellulare; assay: Antimycobacterial activity against Mycobacterium avium-intracellulare isolate 1956 after 8 days by resazurin microtiter based colorimetric assay; format: functional; settings: isolate 1956, 192 h
Method in brief: (§1)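 Resazurin microtiter plate MIC, read by visual scan for growth, in Mueller Hinton II broth. Strains include clinical isolates of M. abscessus complex, M. chelonae, M. avium, M. intracellulare, M. xenopi, P. aeruginosa PAO-1 and S. aureus ATCC 25923.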

[2] = system: Mycobacteroides chelonae; assay: Antimycobacterial activity against Mycobacterium chelonae ATCC 35752 after 8 days by resazurin microtiter based colorimetric assay; format: functional; settings: ATCC 35752, 192 h; method in brief: as §1
[3] = system: Mycobacterium avium; assay: Antimycobacterial activity against Mycobacterium avium isolate 104 after 8 days by resazurin microtiter based colorimetric assay; format: functional; settings: isolate 104, 192 h
Method in brief: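 M. avium 104 MICs were read by resazurin microtiter colorimetric assay in 96-well plates, with growth scored visually, in Mueller Hinton II medium.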

[4] = Antimycobacterial activity against Mycobacterium bolletii ATCC 14472 after 8 days by resazurin microtiter based colorimetric assay; format: functional; settings: Mycobacteroides abscessus, ATCC 14472, 192 h; method in brief: as §1
[5] = system: Mycobacterium tuberculosis; assay: Antimycobacterial activity against Mycobacterium tuberculosis H37Rv MC2-6206 after 8 days by resazurin microtiter based colorimetric assay; format: functional; settings: H37Rv MC2-6206, 192 h
Method in brief: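 MIC was measured by resazurin microtiter colorimetric assay with visual growth scoring. Medium was 7H9-ADC–0.05% tyloxapol with 0.2% casaminoacids, 48 µg/ml pantothenate and 50 µg/ml L-leucine.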

[6] = system: Mycobacterium xenopi; assay: Antimycobacterial activity against wild type Mycobacterium xenopi isolate 4042 after 8 days by resazurin microtiter based colorimetric assay; format: functional; settings: isolate 4042, 192 h; method in brief: as §1
[7] = system: Mycobacteroides abscessus; assay: Antimycobacterial activity against Mycobacterium abscessus ATCC 19977 after 8 days by resazurin microtiter based colorimetric assay; format: functional; settings: ATCC 19977, 192 h; method in brief: as §1
[8] = system: Mycolicibacterium smegmatis; assay: Antimycobacterial activity against Mycobacterium smegmatis isolate MC2 155 after 8 days by resazurin microtiter based colorimetric assay; format: functional; settings: str. MC2 155, 192 h
[9] = Antimycobacterial activity against Mycobacterium massiliense isolate CRM0019 after 8 days by resazurin microtiter based colorimetric assay; format: functional, Mycobacterium abscessus subsp. massiliense; settings: Mycobacteroides abscessus, isolate CRM0019, 192 h; method in brief: as §1
[10] = Antimycobacterial activity against Mycobacterium massiliense isolate CIP108297 after 8 days by resazurin microtiter based colorimetric assay; format: functional, Mycobacterium abscessus subsp. massiliense; settings: Mycobacteroides abscessus, isolate CIP108297, 192 h; method in brief: as §1
[11] = system: Mycobacteroides abscessus; assay: Antimycobacterial activity against Mycobacterium abscessus isolate DCI 21 after 8 days by resazurin microtiter based colorimetric assay; format: functional; settings: isolate DCI 21, 192 h; method in brief: as §1
[12] = system: Mycobacteroides abscessus; assay: Bactericidal activity against Mycobacterium abscessus after 8 days by resazurin microtiter based colorimetric assay; format: functional
Method in brief: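 MBC90 found by subculturing from the MIC wells onto 7H11 agar. Value is the lowest concentration cutting CFU by 90% versus the inoculum.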

[13] = system: Staphylococcus aureus; assay: Antibacterial activity against Staphylococcus aureus ATCC 25923 after 8 days by resazurin microtiter based colorimetric assay; format: functional; settings: ATCC 25923, 192 h; method in brief: as §1
[14] = system: Pseudomonas aeruginosa; assay: Antibacterial activity against Pseudomonas aeruginosa PAO1 after 8 days by resazurin microtiter based colorimetric assay; format: functional; settings: PAO1, 192 h; method in brief: as §1

## O=C(NC1C2CC3CC(C2)CC1C3)c1cc2ccccc2[nH]1 (configuration not stated)
[1]
  MIC: > 32 µg/mL
[2]
  MIC: > 32 µg/mL
[3]
  MIC: > 32 µg/mL
[4]
  MIC: 32 µg/mL (≈ 109 µM)
[5]
  MIC: 0.39 µg/mL (≈ 1.32 µM)
[6]
  MIC: 2 µg/mL (≈ 6.79 µM)
[7]
  MIC: > 32 µg/mL
[8]
  MIC: > 25 µg/mL
[9]
  MIC: 32 µg/mL (≈ 109 µM)
[10]
  MIC: > 32 µg/mL
[11]
  MIC: > 32 µg/mL

## CC(NC(=O)c1cc2ccccc2[nH]1)C12CC3CC(CC(C3)C1)C2 (configuration not stated)
[1]
  MIC: 32 µg/mL (≈ 99.2 µM)
[2]
  MIC: 2 µg/mL (≈ 6.2 µM)
[3]
  MIC: > 32 µg/mL
[4]
  MIC: 16 µg/mL (≈ 49.6 µM)
[5]
  MIC: > 5 µg/mL
[6]
  MIC: 8 µg/mL (≈ 24.8 µM)
[7]
  MIC: 16 µg/mL (≈ 49.6 µM)
[8]
  MIC: > 20 µg/mL
[9]
  MIC: 8 µg/mL (≈ 24.8 µM)
[10]
  MIC: 8 µg/mL (≈ 24.8 µM)
[11]
  MIC: 16 µg/mL (≈ 49.6 µM)

## C[C@H]1CC[C@H](NC(=O)c2cc3ccccc3[nH]2)CC1
[2]
  MIC: > 32 µg/mL
[4]
  MIC: > 32 µg/mL
[5]
  MIC: > 10 µg/mL
[7]
  MIC: > 32 µg/mL
[8]
  MIC: > 25 µg/mL
[9]
  MIC: > 32 µg/mL
[10]
  MIC: > 32 µg/mL
[11]
  MIC: > 32 µg/mL

## Cc1cc(C)c2cc(C(=O)NC3CCCCCC3)[nH]c2c1
[1]
  MIC: 4 µg/mL (≈ 14.1 µM)
[2]
  MIC: ≤ 0.06 µg/mL
[3]
  MIC: 2 µg/mL (≈ 7.03 µM)
[4]
  MIC: ≤ 0.06 µg/mL
[12]
  MBC90: 0.015 µg/mL (≈ 0.0527 µM)
[13]
  MIC: > 160 µg/mL
[5]
  MIC: 0.08 µg/mL (≈ 0.281 µM)
[14]
  MIC: > 160 µg/mL
[6]
  MIC: 0.06 to 0.12 µg/mL (≈ 0.211 to 0.422 µM)
[7]
  MIC: ≤ 0.06 µg/mL
[8]
  MIC: 0.625 µg/mL (≈ 2.2 µM)
[9]
  MIC: ≤ 0.06 µg/mL
[10]
  MIC: ≤ 0.06 µg/mL
[11]
  MIC: ≤ 0.06 µg/mL

## CCC12CC3CC(C1)CC(NC(=O)c1cc4c(C)cc(C)cc4[nH]1)(C3)C2
[1]
  MIC: > 32 µg/mL
[2]
  MIC: > 32 µg/mL
[3]
  MIC: > 32 µg/mL
[4]
  MIC: > 32 µg/mL
[5]
  MIC: 0.039 µg/mL (≈ 0.111 µM)
[6]
  MIC: > 32 µg/mL
[7]
  MIC: > 32 µg/mL
[8]
  MIC: > 20 µg/mL
[9]
  MIC: > 32 µg/mL
[10]
  MIC: > 32 µg/mL
[11]
  MIC: > 32 µg/mL

## Cc1cc(C)c2cc(C(=O)NC(C)C34CC5CC(CC(C5)C3)C4)[nH]c2c1 (configuration not stated)
[1]
  MIC: > 32 µg/mL
[2]
  MIC: 16 µg/mL (≈ 45.6 µM)
[3]
  MIC: > 32 µg/mL
[4]
  MIC: 16 µg/mL (≈ 45.6 µM)
[5]
  MIC: 0.31 µg/mL (≈ 0.884 µM)
[6]
  MIC: > 32 µg/mL
[7]
  MIC: 16 µg/mL (≈ 45.6 µM)
[8]
  MIC: > 20 µg/mL
[9]
  MIC: 8 µg/mL (≈ 22.8 µM)
[10]
  MIC: 8 µg/mL (≈ 22.8 µM)
[11]
  MIC: > 32 µg/mL

## Cc1cc(C)c2cc(C(=O)NC3CCCCC3)[nH]c2c1
[1]
  MIC: > 32 µg/mL
[2]
  MIC: 0.25 µg/mL (≈ 0.925 µM)
[3]
  MIC: > 32 µg/mL
[4]
  MIC: 0.25 µg/mL (≈ 0.925 µM)
[5]
  MIC: 0.625 µg/mL (≈ 2.31 µM)
[6]
  MIC: 1 to 2 µg/mL (≈ 3.7 to 7.4 µM)
[7]
  MIC: 0.5 µg/mL (≈ 1.85 µM)
[8]
  MIC: 2.5 µg/mL (≈ 9.25 µM)
[9]
  MIC: 0.25 µg/mL (≈ 0.925 µM)
[10]
  MIC: 0.25 µg/mL (≈ 0.925 µM)
[11]
  MIC: 0.25 µg/mL (≈ 0.925 µM)

## Cc1cc(C)c2cc(C(=O)N[C@H]3CC[C@H](C)CC3)[nH]c2c1
[1]
  MIC: > 32 µg/mL
[2]
  MIC: ≤ 0.06 µg/mL
[3]
  MIC: > 32 µg/mL
[4]
  MIC: ≤ 0.06 µg/mL
[5]
  MIC: 0.31 µg/mL (≈ 1.09 µM)
[6]
  MIC: 0.25 to 1 µg/mL (≈ 0.879 to 3.52 µM)
[7]
  MIC: ≤ 0.06 µg/mL
[8]
  MIC: > 20 µg/mL
[9]
  MIC: ≤ 0.06 µg/mL
[10]
  MIC: ≤ 0.06 µg/mL
[11]
  MIC: ≤ 0.06 µg/mL

## O=C(NC1CCCCCC1)c1cc2ccccc2[nH]1
[2]
  MIC: > 32 µg/mL
[4]
  MIC: > 32 µg/mL
[5]
  MIC: > 5 µg/mL
[7]
  MIC: > 32 µg/mL
[8]
  MIC: > 20 µg/mL
[9]
  MIC: > 32 µg/mL
[10]
  MIC: > 32 µg/mL
[11]
  MIC: > 32 µg/mL

## CCCCCCCCNC(=O)c1cc2ccccc2[nH]1
[2]
  MIC: > 32 µg/mL
[4]
  MIC: > 32 µg/mL
[5]
  MIC: > 10 µg/mL
[7]
  MIC: > 32 µg/mL
[8]
  MIC: > 25 µg/mL
[9]
  MIC: > 32 µg/mL
[10]
  MIC: > 32 µg/mL
[11]
  MIC: > 32 µg/mL

## Cc1cc(C)c2cc(C(=O)NC34CC5CC(CC(C5)C3)C4)[nH]c2c1
[1]
  MIC: > 32 µg/mL
[2]
  MIC: > 32 µg/mL
[3]
  MIC: > 32 µg/mL
[4]
  MIC: > 32 µg/mL
[5]
  MIC: 0.0195 µg/mL (≈ 0.0605 µM)
[6]
  MIC: > 32 µg/mL
[7]
  MIC: > 32 µg/mL
[8]
  MIC: 1.25 to 2.5 µg/mL (≈ 3.88 to 7.75 µM)
[9]
  MIC: > 32 µg/mL
[10]
  MIC: > 32 µg/mL
[11]
  MIC: 32 µg/mL (≈ 99.2 µM)

## Cc1cc(C)c2cc(C(=O)NCC34CC5CC(CC(C5)C3)C4)[nH]c2c1
[1]
  MIC: > 32 µg/mL
[2]
  MIC: > 32 µg/mL
[3]
  MIC: > 32 µg/mL
[4]
  MIC: > 32 µg/mL
[5]
  MIC: 0.16 µg/mL (≈ 0.476 µM)
[6]
  MIC: 1 µg/mL (≈ 2.97 µM)
[7]
  MIC: > 32 µg/mL
[8]
  MIC: > 20 µg/mL
[9]
  MIC: > 32 µg/mL
[10]
  MIC: > 32 µg/mL
[11]
  MIC: > 32 µg/mL

## CCCCCCCCNC(=O)c1cc2c(C)cc(C)cc2[nH]1
[1]
  MIC: > 32 µg/mL
[2]
  MIC: > 32 µg/mL
[3]
  MIC: > 32 µg/mL
[4]
  MIC: > 32 µg/mL
[5]
  MIC: > 20 µg/mL
[6]
  MIC: > 32 µg/mL
[7]
  MIC: > 32 µg/mL
[8]
  MIC: 2.5 to 5 µg/mL (≈ 8.32 to 16.6 µM)
[9]
  MIC: > 32 µg/mL
[10]
  MIC: > 32 µg/mL
[11]
  MIC: > 32 µg/mL
